Results of several laboratories.
Each line is one published result; the experiments were not run side by side.
Target: Cytochrome P450 2C19 (CYP2C19, Homo sapiens, UniProt P33261)
Effect on: enzyme activity
Action: inhibitor

Structure (SMILES)	test	system	setting	IC50
Nc1nc(N)c2nc(CNc3ccc(C(=O)NCCc4ccccc4)cc3)cnc2n1	luciferase			15.1 µM
CC1=CC(=O)C(C(C)C)=CC1=O	fluorescence		pH 7.4	3.6 µM
CCc1cc(/C(C)=N/OCc2ccc(C3CCCCC3)c(C(F)(F)F)c2)ccc1CN1CC(C(=O)O)C1		human, liver microsomes	20 min	> 0.5 µM
O=C(NCCN1CCCC1)c1cc(-c2ccc(CN3CCOCC3)cc2)nc2ccc(F)cc12		human, liver microsomes		> 100 µM
CCOC(=O)C1CCN(C(=O)c2ccc(N(CC)Cc3cnc4nc(N)nc(N)c4n3)cc2)CC1	luciferase			6.76 µM
COc1ccn2c(Nc3ccccc3F)c(-c3ccncn3)nc2c1				0.93 µM
CCCN(CCC)CCc1cccc2c1CC(=O)N2	fluorescence			> 1000 µM
Nc1nc(N)c2nc(CNc3ccc(C(=O)c4ccccc4)cc3)cnc2n1	luciferase			25.1 µM
COc1ccc2[nH]c([S+]([O-])Cc3ncc(C)c(OC)c3C)nc2c1 (stereo not drawn)		human, liver microsomes	90 min, pH 7.4	0.662 µM
Cc1cc2c(F)c(Oc3ncnn4cc(OC[C@@H](C)O)c(C)c34)ccc2[nH]1	fluorescence		15 min	3.64 µM
COc1ccc2c(Cc3ccccc3F)c3n(c(=O)c2c1OC)CCc1cc2c(cc1-3)OCO2				4.7 µM
CC(CN1c2ccccc2Sc2ccccc21)N(C)C (stereo not drawn)	fluorescence			40.8 µM
